The source made the active and inactive calls. No cut-off for these calls is given here.
Key:
[1] = Induction of ERstress in human HeLa cells assessed as increase in caspase-12 expression level measured after 24 hrs by Western blot analysis relative to control; assay type: functional
Summary of the method: (§1)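 HeLa cells treated 24 h, lysed, proteins separated by gel electrophoresis and immunoblotted for BiP, CHOP, IRE1α, PERK or caspase-12; expression given as fold change over untreated control.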

[2] = Induction of ERstress in human HeLa cells assessed as increase in PERK expression level measured after 24 hrs by Western blot analysis relative to control; assay type: functional; summary of the method: as §1
[3] = Drug uptake in endoplasmic reticulum of human HeLa cells at 5 uM measured after 3 and 6 hrs by ER-tarcker dye based laser confocal microscopy; assay type: ADME, subcellular
Summary of the method: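 HeLa cells given 5 μM compound (intrinsically green fluorescent) for 3 h and 6 h, ER counterstained with ER-Tracker Red, imaged by confocal laser scanning microscopy; colocalization quantified as Pearson's and Mander's coefficients.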

[4] = tested on: HeLa; assay: Cytotoxicity against human HeLa cells assessed as cell killing at 30 uM after 24 hrs by MTT assay
[5] = Induction of ERstress in human HeLa cells assessed as increase in IRE1-alpha expression level measured after 24 hrs by Western blot analysis relative to control; assay type: functional; summary of the method: as §1
[6] = tested on: HeLa; assay: Induction of apoptosis in human HeLa cells assessed as increase in late apoptotic cells level measured after 24 hrs by annexin-V-PI staining based flow cytometry (reference value: 0.08%); assay type: functional
Summary of the method: (§2)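 Apoptosis by flow cytometry: HeLa cells treated 24 h alone or with 50 μM chloroquine, stained with Annexin V-FITC and propidium iodide; early and late apoptotic fractions reported as % cells.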

[7] = tested on: HeLa; assay: Induction of apoptosis in human HeLa cells assessed as increase in early apoptotic cells level measured after 24 hrs by annexin-V-PI staining based flow cytometry (reference value: 1.26%); assay type: functional; summary of the method: as §2
[8] = Induction of ERstress in human HeLa cells assessed as increase in CHOP expression level measured after 24 hrs by Western blot analysis relative to control; assay type: functional; summary of the method: as §1
[9] = tested on: HeLa; assay: Induction of autophagy in human HeLa cells assessed as increase in LC3B level measured after 24 hrs by confocal microscopic analysis relative to control; assay type: functional
Summary of the method: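 HeLa cells treated 24 h, fixed in paraformaldehyde, permeabilized with 0.1% Tween-20 buffer, anti-LC3B primary 4 h, Alexa Fluor 488 secondary, DAPI nuclei; confocal imaging, green signal as fold over control.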

[10] = tested on: HeLa; assay: Induction of autophagy in human HeLa cells assessed as increase in beclin level measured after 24 hrs by confocal microscopic analysis relative to control; assay type: functional
Summary of the method: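 Immunofluorescence: HeLa cells treated 24 h, anti-Beclin primary then Alexa Fluor 594 secondary, DAPI counterstain; confocal microscopy, red signal as fold versus untreated control.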

[11] = tested on: HeLa; assay: Induction of ERstress in human HeLa cells assessed as increase in lipid level measured after 24 hrs by Oil-red-O staining analysis; assay type: functional, cell-based
Summary of the method: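 Lipid content: HeLa cells exposed 24 h, stained with Oil Red O plus DAPI for nuclei, viewed by confocal microscopy against untreated control.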

[12] = Induction of ERstress in human HeLa cells assessed as increase in CHOP expression level measured after 24 hrs by confocal microscopic analysis relative to control; assay type: functional
Summary of the method: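 After 24 h treatment, HeLa cells probed with anti-CHOP primary antibody (4 h), then Alexa Fluor 594 secondary; nuclei DAPI-stained; confocal imaging, red signal expressed as fold over untreated cells.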

[13] = tested on: HeLa; assay: Cytotoxicity against human HeLa cells assessed as cell viability after 24 hrs by MTT assay; assay type: functional, cell-based
Summary of the method: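 HeLa cells from NCCS incubated 24 h with compound across a concentration range (single-point screen at 30 μM); viability read by MTT assay; IC50 from dose-response; significance by two-way ANOVA.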

[14] = tested on: HeLa; assay: Induction of apoptosis in human HeLa cells assessed as increase in early apoptotic cells level measured after 24 hrs in presence of 50 uM of chloroquine by annexin-V-PI staining based flow cytometry (reference value: 1.26%); assay type: functional; summary of the method: as §2
[15] = tested on: HeLa; assay: Induction of apoptosis in human HeLa cells assessed as increase in late apoptotic cells level measured after 24 hrs in presence of 50 uM of chloroquine by annexin-V-PI staining based flow cytometry (reference value: 0.08%); assay type: functional; summary of the method: as §2
[16] = tested on: HeLa; assay: Induction of autophagy in human HeLa cells assessed as increase in LC3-II level measured after 24 hrs by Western blot analysis relative to control; assay type: functional
Summary of the method: (§3)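 HeLa cells (NCCS) exposed to compound for 24 h, then lysed; cellular proteins resolved by gel electrophoresis and immunoblotted for LC3-I, LC3-II and Beclin. Band levels expressed as fold change versus untreated control cells. The LC3-I/LC3-II ratio is taken from the same blots and also expressed as fold over control.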

[17] = Induction of ERstress in human HeLa cells assessed as increase in BiP expression level measured after 24 hrs by Western blot analysis relative to control; assay type: functional; summary of the method: as §1
[18] = tested on: HeLa; assay: Induction of autophagy in human HeLa cells assessed as increase in LC3-1 level measured after 24 hrs by Western blot analysis relative to control; assay type: functional; summary of the method: as §3
[19] = tested on: HeLa; assay: Induction of autophagy in human HeLa cells assessed as increase in LC3-I/LC3-II ratio level measured after 24 hrs by Western blot analysis relative to control; assay type: functional; summary of the method: as §3
[20] = tested on: HeLa; assay: Induction of autophagy in human HeLa cells assessed as increase in beclin level measured after 24 hrs by Western blot analysis relative to control; assay type: functional
Summary of the method: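 Western blot: HeLa cells treated 24 h, lysed, proteins resolved by gel electrophoresis and probed for Beclin; fold change versus untreated cells.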

In the case of `CN(C)c1cccc2c(S(=O)(=O)N/N=C/c3c[nH]c4cc(Br)ccc34)cccc12`, the “fold change (FC)” value [1] is reported as 1.4, the “fold change (FC)” value [2] is reported as 1.6 and the Drug uptake [3] is reported as “Active”. For the same compound, the cell killing at 30 µM [4] was > 60%, the “fold change (FC)” value [5] was 1.8 and the Activity [6] was 17.8%. For the same compound, the Activity [7] was 64.6%, the “fold change (FC)” value [8] was 1.6 and the “fold change (FC)” value [9] was 5. For the same compound, the “fold change (FC)” value [10] was 8, the Activity [11] was “Active” and the “fold change (FC)” value [12] was 1.7. It also gave an IC50 [13] of 9 µM, an Activity [14] of 28.6% and an Activity [15] of 62%. The “fold change (FC)” value [16] was 10, the “fold change (FC)” value [17] was 1.6 and the “fold change (FC)” value [18] was 2.6. For the same compound, the “fold change (FC)” value [19] was 3.8 and the “fold change (FC)” value [20] was 2.
For `O=S(=O)(N/N=C/c1c[nH]c2cc(Br)ccc12)c1ccc(Br)cc1`, the cell killing at 30 µM [4] was > 60%, the Activity [9] was “Active” and the Activity [11] was “Active”. It also gave an IC50 [13] of 16 µM.
For `O=S(=O)(N/N=C/c1c[nH]c2cc(Br)ccc12)c1ccc(Cl)cc1`, the cell killing at 30 µM [4] was > 60% and the IC50 [13] was 18 µM.
With `COc1ccc(S(=O)(=O)N/N=C/c2c[nH]c3cc(Br)ccc23)cc1` the cell killing at 30 µM [4] was > 60% and the IC50 [13] was 19 µM.

From ChEMBL document CHEMBL5120741, “Small molecule-mediated induction of endoplasmic reticulum stress in cancer cells” (RSC Med Chem, 2021)
